# Data: ChEMBL document CHEMBL1127325, “Potent gastrin-releasing peptide (GRP) antagonists derived from GRP (19-27) with a C-terminal DPro psi [CH2NH]Phe-NH2 and N-terminal aromatic residues” (J Med Chem, 1994)
# Where a SMILES comes first, the peptide text is derived from it. [ ]: non-standard residue; d: D form. The star is where a group is joined. ProΨ(CH2NH)PheNH2 = NC(=O)[C@H](Cc1ccccc1)NC[C@@H]1CCCN1*; dProψ(CH2NH)PheNH2 = NC(=O)[C@H](Cc1ccccc1)NC[C@H]1CCCN1*; X3 = NC(=O)[C@H](Cc1ccc(O)cc1)NC[C@H]1CCCN1*; Desaminotyrosyl = O=C(CCc1ccc(O)cc1)*; Hydrocinnamoyl = O=C(CCc1ccccc1)*; X9 = O=C(CCN1c2ccccc2Sc2ccccc21)*; X2 = O=C(Cc1ccccc1C(F)(F)F)*; Sar = CNCC(=O)O
# What was measured:
# [1] = biological target: T1, Gastrin-releasing peptide receptor (Mus musculus, UniProt P21729); assay: The ability of the peptide to inhibit the binding of 50 pM [125I]gastrin releasing peptide to intact S-3T3 cells; assay type: cell-based
# Outline: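 Serially diluted peptides overlaid in triplicate on quiescent Swiss 3T3 monolayers (about 10^5 cells) with 50 pM [125I]GRP in maintenance medium, 30 min at 37 °C. Monolayers washed three times with chilled medium, solubilized, radioactivity counted. IC50 values reported.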
# [2] = biological target: T1, Gastrin-releasing peptide receptor; assay: Ability of peptide to inhibit binding of 10 pM [125I]gastrin releasing peptide to S-3T3 cell membrane.; assay type: cell-based
# Outline: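 Swiss 3T3 membranes (10 µg protein) incubated in triplicate with 10 pM [125I]GRP(1-27) in HEPES-KOH pH 6.8 (20 mM) with EGTA, MgCl2, BSA and protease inhibitors, 60 min at 37 °C with shaking. Terminated by filtration through PEI-pretreated GF/B filters, gamma counted. Nonspecific binding taken with 10 nM unlabeled GRP(1-27). IC50 for half-maximal inhibition of specific binding by Hill plot analysis.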
# [3] = biological target: Gastrin-releasing peptide receptor (Mus musculus) (UniProt P21729); assay: Inhibition of 6 nM bombesin induced [3H]thymidine incorporation measured in swiss 3T3 cells using a mitogenicity assay; assay type: functional, cell-based
# Outline: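 Density-arrested quiescent Swiss 3T3 monolayers treated in triplicate with test peptide (generally log dilutions) plus 6 nM bombesin for 18 h, then pulsed 2 h with 0.5 µCi [3H]thymidine per well. Cells washed with cold PBS, fixed in methanol/acetic acid, solubilized, scintillation counted. IC50 ± SEM over replicate trials; na means no activity at 10^-4 M.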
# Chain of Gastrin-releasing peptide receptor (Mus musculus) (P21729 whole entry): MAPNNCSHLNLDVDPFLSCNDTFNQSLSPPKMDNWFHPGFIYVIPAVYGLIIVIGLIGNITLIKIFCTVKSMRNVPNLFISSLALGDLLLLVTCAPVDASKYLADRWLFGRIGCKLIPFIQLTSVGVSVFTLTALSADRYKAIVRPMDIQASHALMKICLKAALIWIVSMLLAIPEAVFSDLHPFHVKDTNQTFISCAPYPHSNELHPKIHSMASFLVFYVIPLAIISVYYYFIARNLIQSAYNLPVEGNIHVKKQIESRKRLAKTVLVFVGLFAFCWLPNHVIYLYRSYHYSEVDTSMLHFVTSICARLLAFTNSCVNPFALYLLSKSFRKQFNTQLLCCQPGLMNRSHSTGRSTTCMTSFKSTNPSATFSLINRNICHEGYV
# T1 sequence (P21729 whole entry): as above
Compound,IC50 [1] [nM],IC50 [2] [nM],Activity [3] [nM]
CC(C)[C@H](NC(=O)[C@H](C)NC(=O)[C@H](Cc1c[nH]c2ccccc12)NC(=O)[C@H](Cc1cnc[nH]1)NC(=O)C[C@H](C)c1ccccc1)C(=O)N[C@H](C)C(=O)N[C@@H](Cc1cnc[nH]1)C(=O)N1CCC[C@@H]1CN[C@@H](Cc1ccccc1)C(N)=O,10,0.21,
CC(C)[C@H](NC(=O)[C@H](C)NC(=O)[C@H](Cc1c[nH]c2ccccc12)NC(=O)[C@H](Cc1cnc[nH]1)NC(=O)C[C@@H](C)c1ccccc1)C(=O)N[C@H](C)C(=O)N[C@@H](Cc1cnc[nH]1)C(=O)N1CCC[C@@H]1CN[C@@H](Cc1ccccc1)C(N)=O,,0.49,
CC(C)[C@H](NC(=O)[C@H](C)NC(=O)[C@H](Cc1c[nH]c2ccccc12)NC(=O)[C@H](Cc1c[nH]cn1)NC(=O)[C@@H](N)Cc1ccc2ccccc2c1)C(=O)N[C@H](C)C(=O)N[C@@H](Cc1c[nH]cn1)C(=O)N1CCC[C@@H]1CN[C@@H](Cc1ccccc1)C(N)=O,,7.7,45
CC(C)[C@H](NC(=O)[C@H](C)NC(=O)[C@H](Cc1c[nH]c2ccccc12)NC(=O)[C@H](Cc1cnc[nH]1)NC(=O)CCc1cccc(C(F)(F)F)c1)C(=O)N[C@H](C)C(=O)N[C@@H](Cc1cnc[nH]1)C(=O)N1CCC[C@@H]1CN[C@@H](Cc1ccccc1)C(N)=O,10,0.16,
CC(C)[C@H](NC(=O)[C@H](C)NC(=O)[C@H](Cc1c[nH]c2ccccc12)NC(=O)[C@H](Cc1cnc[nH]1)NC(=O)CCc1ccccc1)C(=O)N[C@H](C)C(=O)N[C@@H](Cc1cnc[nH]1)C(=O)N1CCC[C@@H]1CN[C@H](Cc1ccc2ccccc2c1)C(N)=O,5,2,
CC(C)[C@H](NC(=O)[C@H](C)NC(=O)[C@H](Cc1c[nH]c2ccccc12)NC(=O)[C@H](Cc1cnc[nH]1)NC(=O)C1CCc2ccccc2C1)C(=O)N[C@H](C)C(=O)N[C@@H](Cc1cnc[nH]1)C(=O)N1CCC[C@@H]1CN[C@@H](Cc1ccccc1)C(N)=O (some centres undefined),0.3,0.079,
CC(C)[C@H](NC(=O)[C@H](C)NC(=O)[C@H](Cc1c[nH]c2ccccc12)NC(=O)[C@H](Cc1cnc[nH]1)NC(=O)Cc1cccc(C(F)(F)F)c1)C(=O)N[C@H](C)C(=O)N[C@@H](Cc1cnc[nH]1)C(=O)N1CCC[C@@H]1CN[C@@H](Cc1ccccc1)C(N)=O,,8.4,
CC(C)[C@H](NC(=O)[C@H](C)NC(=O)[C@H](Cc1c[nH]c2ccccc12)NC(=O)[C@H](Cc1cnc[nH]1)NC(=O)c1cc2ccccc2cn1)C(=O)N[C@H](C)C(=O)N[C@@H](Cc1cnc[nH]1)C(=O)N1CCC[C@@H]1CN[C@@H](Cc1ccccc1)C(N)=O,,0.57,
CC(C)[C@H](NC(=O)[C@H](C)NC(=O)[C@H](Cc1c[nH]c2ccccc12)NC(=O)[C@H](Cc1cnc[nH]1)NC(=O)c1cccc2ccccc12)C(=O)N[C@H](C)C(=O)N[C@@H](Cc1cnc[nH]1)C(=O)N1CCC[C@@H]1CN[C@@H](Cc1ccccc1)C(N)=O,0.001,0.05,
CC(C)[C@H](NC(=O)[C@H](C)NC(=O)[C@H](Cc1c[nH]c2ccccc12)NC(=O)[C@H](Cc1cnc[nH]1)NC(=O)Cc1ccc(C(F)(F)F)cc1)C(=O)N[C@H](C)C(=O)N[C@@H](Cc1cnc[nH]1)C(=O)N1CCC[C@@H]1CN[C@@H](Cc1ccccc1)C(N)=O,,3.7,
CC(C)[C@H](NC(=O)[C@H](C)NC(=O)[C@H](Cc1c[nH]c2ccccc12)NC(=O)[C@H](Cc1c[nH]cn1)NC(=O)C1CCc2ccccc2C1)C(=O)N[C@H](C)C(=O)N[C@@H](Cc1c[nH]cn1)C(=O)N1CCC[C@@H]1CN[C@@H](Cc1ccccc1)C(N)=O (some centres undefined),,,4
CC(C)[C@H](NC(=O)[C@H](C)NC(=O)[C@H](Cc1c[nH]c2ccccc12)NC(=O)[C@H](Cc1c[nH]cn1)NC(=O)CCc1cccc(C(F)(F)F)c1)C(=O)N[C@H](C)C(=O)N[C@@H](Cc1c[nH]cn1)C(=O)N1CCC[C@@H]1CN[C@@H](Cc1ccccc1)C(N)=O,,,0.35
CC(C)[C@H](NC(=O)[C@H](C)NC(=O)[C@H](Cc1c[nH]c2ccccc12)NC(=O)[C@H](Cc1c[nH]cn1)NC(=O)CCc1ccccc1)C(=O)N[C@H](C)C(=O)N[C@@H](Cc1c[nH]cn1)C(=O)N1CCC[C@@H]1CN[C@@H](Cc1ccc2ccccc2c1)C(N)=O,,,40
CC(C)[C@H](NC(=O)[C@H](C)NC(=O)[C@H](Cc1c[nH]c2ccccc12)NC(=O)[C@H](Cc1c[nH]cn1)NC(=O)C[C@@H](C)c1ccccc1)C(=O)N[C@H](C)C(=O)N[C@@H](Cc1c[nH]cn1)C(=O)N1CCC[C@@H]1CN[C@@H](Cc1ccccc1)C(N)=O,,,17
CC(C)[C@H](NC(=O)[C@H](C)NC(=O)[C@H](Cc1c[nH]c2ccccc12)NC(=O)[C@H](Cc1c[nH]cn1)NC(=O)C[C@H](C)c1ccccc1)C(=O)N[C@H](C)C(=O)N[C@@H](Cc1c[nH]cn1)C(=O)N1CCC[C@@H]1CN[C@@H](Cc1ccccc1)C(N)=O,,,0.16
CC(C)[C@H](NC(=O)[C@H](C)NC(=O)[C@H](Cc1c[nH]c2ccccc12)NC(=O)[C@H](Cc1c[nH]cn1)NC(=O)Cc1ccc(C(F)(F)F)cc1)C(=O)N[C@H](C)C(=O)N[C@@H](Cc1c[nH]cn1)C(=O)N1CCC[C@@H]1CN[C@@H](Cc1ccccc1)C(N)=O,,,200
CC(C)[C@H](NC(=O)[C@H](C)NC(=O)[C@H](Cc1c[nH]c2ccccc12)NC(=O)[C@H](Cc1c[nH]cn1)NC(=O)Cc1cccc(C(F)(F)F)c1)C(=O)N[C@H](C)C(=O)N[C@@H](Cc1c[nH]cn1)C(=O)N1CCC[C@@H]1CN[C@@H](Cc1ccccc1)C(N)=O,,,260
CC(C)[C@H](NC(=O)[C@H](C)NC(=O)[C@H](Cc1c[nH]c2ccccc12)NC(=O)[C@H](Cc1c[nH]cn1)NC(=O)c1cc2ccccc2cn1)C(=O)N[C@H](C)C(=O)N[C@@H](Cc1c[nH]cn1)C(=O)N1CCC[C@@H]1CN[C@@H](Cc1ccccc1)C(N)=O,,,4
CC(C)[C@H](NC(=O)[C@H](C)NC(=O)[C@H](Cc1c[nH]c2ccccc12)NC(=O)[C@H](Cc1c[nH]cn1)NC(=O)c1cccc2ccccc12)C(=O)N[C@H](C)C(=O)N[C@@H](Cc1c[nH]cn1)C(=O)N1CCC[C@@H]1CN[C@@H](Cc1ccccc1)C(N)=O,,,0.3
CCCCC(NC[C@H]1CCCN1C(=O)[C@H](Cc1cccs1)NC(=O)[C@@H](C)NC(=O)[C@@H](NC(=O)[C@H](C)NC(=O)[C@H](Cc1c[nH]c2ccccc12)NC(=O)[C@H](Cc1c[nH]cn1)NC(=O)CCc1ccccc1)C(C)C)C(N)=O (some centres undefined),,,300
CC(C)[C@H](NC(=O)[C@H](C)NC(=O)[C@H](Cc1c[nH]c2ccccc12)NC(=O)[C@H](Cc1c[nH]cn1)NC(=O)CCc1ccc(O)cc1)C(=O)N[C@H](C)C(=O)N[C@@H](Cc1c[nH]cn1)C(=O)N1CCC[C@@H]1CN[C@@H](Cc1ccccc1)C(N)=O (Desaminotyrosyl-HWAV[dA]H-{dProψ(CH2NH)PheNH2}),,,0.16
CC(C)[C@H](NC(=O)[C@H](C)NC(=O)[C@H](Cc1c[nH]c2ccccc12)NC(=O)[C@H](Cc1c[nH]cn1)NC(=O)CCc1ccccc1)C(=O)N(C)CC(=O)N[C@@H](Cc1c[nH]cn1)C(=O)N1CCC[C@H]1CN[C@@H](Cc1ccccc1)C(N)=O (Hydrocinnamoyl-HWAV[Sar]H-{ProΨ(CH2NH)PheNH2}),,,0.43
CC(C)[C@H](NC(=O)[C@H](C)NC(=O)[C@H](Cc1c[nH]c2ccccc12)NC(=O)[C@H](Cc1c[nH]cn1)NC(=O)CCc1ccccc1)C(=O)N[C@H](C)C(=O)N[C@@H](Cc1c[nH]cn1)C(=O)N1CCC[C@@H]1CN[C@@H](Cc1ccc(O)cc1)C(N)=O (Hydrocinnamoyl-HWAV[dA]H-X3),,0.33,10
CC(C)[C@H](NC(=O)[C@H](C)NC(=O)[C@H](Cc1c[nH]c2ccccc12)NC(=O)[C@H](Cc1c[nH]cn1)NC(=O)Cc1ccccc1C(F)(F)F)C(=O)N[C@H](C)C(=O)N[C@@H](Cc1c[nH]cn1)C(=O)N1CCC[C@@H]1CN[C@@H](Cc1ccccc1)C(N)=O (X2-HWAV[dA]H-{dProψ(CH2NH)PheNH2}),,12,330
CC(C)[C@H](NC(=O)[C@H](C)NC(=O)[C@H](Cc1c[nH]c2ccccc12)NC(=O)[C@H](Cc1c[nH]cn1)NC(=O)CCN1c2ccccc2Sc2ccccc21)C(=O)N[C@H](C)C(=O)N[C@@H](Cc1c[nH]cn1)C(=O)N1CCC[C@@H]1CN[C@@H](Cc1ccccc1)C(N)=O (X9-HWAV[dA]H-{dProψ(CH2NH)PheNH2}),,1.9,29
CC(NC(=O)[C@H](Cc1csc2ccccc12)NC(=O)[C@H](Cc1c[nH]cn1)NC(=O)CCc1ccccc1)C(=O)N[C@H](C(=O)NC(C)C(=O)N[C@@H](Cc1c[nH]cn1)C(=O)N1CCC[C@@H]1CN[C@@H](Cc1ccccc1)C(N)=O)C(C)C (stereo in doubt),,0.75,430
CC(C)[C@H](NC(=O)[C@H](C)NC(=O)[C@H](Cc1c[nH]c2ccccc12)NC(=O)[C@H](Cc1c[nH]cn1)NC(=O)CCc1ccccc1)C(=O)N[C@H](C)C(=O)N[C@@H](Cc1c[nH]cn1)C(=O)N1CCC[C@@H]1CNC(Cc1ccccc1)C(N)=O (stereo in doubt),,0.038,
CC(NC(=O)[C@@H](NC[C@H](C)NC(=O)[C@H](Cc1c[nH]c2ccccc12)NC(=O)[C@H](Cc1c[nH]cn1)NC(=O)CCc1ccccc1)C(C)C)C(=O)N[C@@H](Cc1c[nH]cn1)C(=O)N1CCC[C@H]1CN[C@@H](Cc1ccccc1)C(N)=O (stereo in doubt),,> 10,47
